Active and inactive are the calls of the source. The calls are words filed in the database; no cut-off is given here.
Columns and labels:
[1] = molecular target: T1, Sphingosine 1-phosphate receptor 1 (Homo sapiens, UniProt P21453); test: Agonist activity against human S1P1 assessed as accumulation of cAMP by HTRF assay; type: functional
In short: (§1)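 Agonist EC50 was read from a cAMP HTRF assay run on human, rat and mouse S1P1. Response was scaled against S1P, and values are the mean of three or more replicates.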

[2] = molecular target: Sphingosine 1-phosphate receptor 5 (Homo sapiens, UniProt Q9H228); test: Agonist activity against human S1P5 by beta arrestin recruitment assay; type: functional
In short: (§2)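 Agonist EC50 at human S1P1 through S1P5 was measured by β-arrestin recruitment. Values are the mean of three or more replicates.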

[3] = molecular target: T2, Sphingosine 1-phosphate receptor 4 (Homo sapiens, UniProt O95977); test: Agonist activity against human S1P4 by beta arrestin recruitment assay; type: functional; in short: as §2
T2 sequence (O95977 whole entry): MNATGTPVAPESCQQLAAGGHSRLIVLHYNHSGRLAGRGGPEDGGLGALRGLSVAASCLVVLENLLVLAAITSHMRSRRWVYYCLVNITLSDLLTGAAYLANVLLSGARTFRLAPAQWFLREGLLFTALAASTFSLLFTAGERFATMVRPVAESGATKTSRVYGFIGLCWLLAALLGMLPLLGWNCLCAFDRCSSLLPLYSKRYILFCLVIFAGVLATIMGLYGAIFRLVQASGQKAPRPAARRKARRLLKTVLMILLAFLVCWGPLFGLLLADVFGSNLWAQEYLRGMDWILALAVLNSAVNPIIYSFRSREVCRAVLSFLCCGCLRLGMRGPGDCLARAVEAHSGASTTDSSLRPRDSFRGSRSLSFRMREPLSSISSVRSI

[4] = molecular target: Sphingosine 1-phosphate receptor 2 (Homo sapiens, UniProt O95136); test: Agonist activity against human S1P2 by beta arrestin recruitment assay; type: functional; in short: as §2
[5] = molecular target: Sphingosine 1-phosphate receptor 3 (Homo sapiens, UniProt Q99500); test: Agonist activity against human S1P3 by beta arrestin recruitment assay; type: functional; in short: as §2
[6] = molecular target: Sphingosine 1-phosphate receptor 1 (Mus musculus, UniProt O08530); test: Agonist activity against mouse S1P1 assessed as accumulation of cAMP by HTRF assay; type: functional; in short: as §1
[7] = molecular target: T1, Sphingosine 1-phosphate receptor 1; test: Agonist activity against human S1P1 by beta arrestin recruitment assay; type: functional; in short: as §2
[8] = molecular target: Sphingosine 1-phosphate receptor 1 (Rattus norvegicus, UniProt P48303); test: Agonist activity against rat S1P1 assessed as accumulation of cAMP by HTRF assay; type: functional; in short: as §1
[9] = system: Mus musculus; test: Immunosuppressant activity in BALB/c mouse assessed as reduction in circulating lymphocyte at 6 mg/kg, po measured up to 24 hrs; type: functional, organism-based; set-up: dose 6 mg/kg
In short: (§3)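 BALB/c mice were dosed orally as a suspension in 0.5% methyl cellulose, at 6 mg/kg or 1.0 mg/kg. Circulating lymphocytes were followed over time, with readings at 5 h and 24 h.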

[10] = system: Mus musculus; test: Immunosuppressant activity in BALB/c mouse assessed as reduction in circulating lymphocyte at 30 mg/kg, po measured at 24 hrs; type: functional, organism-based; set-up: dose 30 mg/kg
[11] = system: Mus musculus; test: Immunosuppressant activity in BALB/c mouse assessed as reduction in circulating lymphocyte at 6 mg/kg, po measured after 5 hrs; type: functional, organism-based; set-up: dose 6 mg/kg; in short: as §3
[12] = system: Rattus norvegicus; test: Immunosuppressant activity in collagen-induced Lewis rat arthritis model assessed as reduction in joint inflammation at 0.075 mg/kg, po qd; type: functional, organism-based; set-up: dose 0.075 mg/kg
[13] = system: Mus musculus; test: Immunosuppressant activity in autoimmune encephalomyelitis C57B1/6 mouse model assessed as reduction in disease score at 10 mg/kg, po qd administered on day 3 post challenge; type: functional, organism-based; set-up: dose 10 mg/kg
In short: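 Oral dosing once daily in 0.5% methylcellulose began on day 3. Signs of disease were monitored daily and graded on a 1–5 scale, from limp tail or hind-limb weakness (1) to death (5).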

[14] = system: Mus musculus; test: Reduction T-cell mediated beta-cell destruction in cyclophosphamide-induced non-obese type 1 diabetes mouse model assessed as normalization of blood glucose at 3 to 10 mg/kg, po qd for 25 days; type: functional, organism-based
In short: (§4)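 NOD mice were given cyclophosphamide i.p. on days 0 and 14 to accelerate diabetes onset. Oral dosing once daily in 0.5% methyl cellulose ran from day 0 to day 25. Animals with non-fasting blood glucose >250 mg/dL were scored diabetic.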

[15] = system: Mus musculus; test: Immunosuppressant activity in BALB/c mouse assessed as reduction in circulating lymphocyte at 1 mg/kg, po measured at 24 hrs; type: functional, organism-based; set-up: dose 1 mg/kg; in short: as §3
[16] = system: Mus musculus; test: Reduction T-cell mediated beta-cell destruction in cyclophosphamide-induced non-obese type 1 diabetes mouse model assessed as normalization of blood glucose at 1 mg/kg, po qd for 25 days; type: functional, organism-based; set-up: dose 1 mg/kg; in short: as §4
[17] = system: Rattus norvegicus; test: Immunosuppressant activity in collagen-induced Lewis rat arthritis model assessed as reduction in joint inflammation at 1 to 10 mg/kg, po qd; type: functional, organism-based
[18] = system: Mus musculus; test: Immunosuppressant activity in BALB/c mouse assessed as reduction in circulating lymphocyte at 1 mg/kg, po measured at 5 hrs; type: functional, organism-based; set-up: dose 1 mg/kg; in short: as §3

T1 sequence (P21453 whole entry): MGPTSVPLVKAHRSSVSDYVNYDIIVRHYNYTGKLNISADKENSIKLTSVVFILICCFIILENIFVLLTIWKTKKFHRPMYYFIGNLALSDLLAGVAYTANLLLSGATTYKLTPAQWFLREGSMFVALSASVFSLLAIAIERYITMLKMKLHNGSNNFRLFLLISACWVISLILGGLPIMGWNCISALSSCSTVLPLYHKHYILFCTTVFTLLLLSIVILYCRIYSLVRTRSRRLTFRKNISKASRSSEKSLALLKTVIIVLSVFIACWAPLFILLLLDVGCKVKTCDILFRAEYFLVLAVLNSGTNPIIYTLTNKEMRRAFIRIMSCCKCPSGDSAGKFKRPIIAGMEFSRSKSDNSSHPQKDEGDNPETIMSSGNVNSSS
Sphingosine 1-phosphate receptor 2, sequence (O95136 whole entry): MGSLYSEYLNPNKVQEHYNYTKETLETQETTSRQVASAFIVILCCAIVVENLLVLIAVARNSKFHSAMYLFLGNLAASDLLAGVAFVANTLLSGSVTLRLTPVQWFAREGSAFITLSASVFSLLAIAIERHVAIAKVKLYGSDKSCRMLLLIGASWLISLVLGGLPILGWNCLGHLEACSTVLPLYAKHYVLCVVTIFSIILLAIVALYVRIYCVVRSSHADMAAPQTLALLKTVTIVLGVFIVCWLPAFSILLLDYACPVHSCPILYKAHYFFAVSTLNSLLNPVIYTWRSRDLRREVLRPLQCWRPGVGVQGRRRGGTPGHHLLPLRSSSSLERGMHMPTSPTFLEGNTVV
Sphingosine 1-phosphate receptor 5, sequence (Q9H228 whole entry): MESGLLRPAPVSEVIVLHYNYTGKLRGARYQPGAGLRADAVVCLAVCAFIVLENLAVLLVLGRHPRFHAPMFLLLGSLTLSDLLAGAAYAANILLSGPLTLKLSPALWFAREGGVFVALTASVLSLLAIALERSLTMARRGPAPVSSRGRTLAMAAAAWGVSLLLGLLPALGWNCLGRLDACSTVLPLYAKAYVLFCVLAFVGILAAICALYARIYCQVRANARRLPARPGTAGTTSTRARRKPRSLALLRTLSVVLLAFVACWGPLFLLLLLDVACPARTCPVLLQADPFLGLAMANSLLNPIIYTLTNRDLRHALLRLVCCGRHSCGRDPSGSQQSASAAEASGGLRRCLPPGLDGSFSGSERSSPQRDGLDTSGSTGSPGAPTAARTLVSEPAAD
Sphingosine 1-phosphate receptor 3, sequence (Q99500 whole entry): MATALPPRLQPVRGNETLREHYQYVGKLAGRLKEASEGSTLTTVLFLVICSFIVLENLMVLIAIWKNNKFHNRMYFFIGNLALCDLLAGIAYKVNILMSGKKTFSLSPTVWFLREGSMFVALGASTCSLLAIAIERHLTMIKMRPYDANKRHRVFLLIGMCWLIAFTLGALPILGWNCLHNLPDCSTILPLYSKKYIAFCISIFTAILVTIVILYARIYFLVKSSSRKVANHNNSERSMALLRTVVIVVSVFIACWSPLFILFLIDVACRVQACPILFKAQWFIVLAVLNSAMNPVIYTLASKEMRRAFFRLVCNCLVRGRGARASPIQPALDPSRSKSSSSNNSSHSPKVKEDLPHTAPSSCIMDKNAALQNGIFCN
Sphingosine 1-phosphate receptor 1 (Rattus norvegicus, UniProt P48303), sequence (P48303 whole entry): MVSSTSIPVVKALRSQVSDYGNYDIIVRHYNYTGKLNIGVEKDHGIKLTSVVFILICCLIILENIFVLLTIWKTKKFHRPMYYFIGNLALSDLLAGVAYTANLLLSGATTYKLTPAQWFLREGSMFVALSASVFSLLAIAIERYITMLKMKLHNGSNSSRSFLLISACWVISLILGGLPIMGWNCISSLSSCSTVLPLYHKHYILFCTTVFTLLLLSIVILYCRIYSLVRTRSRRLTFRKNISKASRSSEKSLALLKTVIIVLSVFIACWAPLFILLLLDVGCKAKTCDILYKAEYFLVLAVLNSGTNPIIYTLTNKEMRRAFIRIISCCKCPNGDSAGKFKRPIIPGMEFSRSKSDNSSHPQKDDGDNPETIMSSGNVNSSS
Sphingosine 1-phosphate receptor 1 (Mus musculus, UniProt O08530), sequence (O08530 whole entry): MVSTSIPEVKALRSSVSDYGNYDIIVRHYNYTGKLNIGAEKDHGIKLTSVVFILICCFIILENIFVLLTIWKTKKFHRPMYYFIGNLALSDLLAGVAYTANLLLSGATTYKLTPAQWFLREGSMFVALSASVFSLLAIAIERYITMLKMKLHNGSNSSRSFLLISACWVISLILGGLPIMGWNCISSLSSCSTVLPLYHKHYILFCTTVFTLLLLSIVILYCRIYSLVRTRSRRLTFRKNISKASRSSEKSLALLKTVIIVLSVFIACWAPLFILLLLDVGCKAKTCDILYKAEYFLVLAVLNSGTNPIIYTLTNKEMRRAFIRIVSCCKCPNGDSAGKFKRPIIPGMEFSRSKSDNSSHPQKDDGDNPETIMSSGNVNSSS

## CC(C)Oc1ccc(-c2nc(-c3ccc4[nH]c5c(c4c3)CCC5CC(=O)O)no2)cc1C#N (racemic)
[1]
  EC50: 7.5 nM

## N#Cc1cc(OC(F)(F)F)cc(-c2nc(-c3ccc4[nH]c5c(c4c3)CCC5CC(=O)O)no2)c1 (stereo in doubt; 17a)
[2]
  EC50: 11 nM
[3]
  EC50: 239 nM
[4]
  EC50: > 100000 nM
[5]
  EC50: > 100000 nM
[6]
  EC50: 8.3 nM
[1]
  EC50: 1.73 nM
[7]
  EC50: 55 nM
[8]
  EC50: 1.4 nM

## N#Cc1cc(OC(F)(F)F)cc(-c2nc(-c3ccc4[nH]c5c(c4c3)CCC5CC(=O)O)no2)c1 (single isomer, unassigned)
[9]
  Activity: Active
[10]
  Activity: Active
[11]
  Activity: Active

## N#Cc1cc(OC(F)(F)F)cc(-c2nc(-c3ccc4c(c3)cc3n4CCC3CC(=O)O)no2)c1 (stereo in doubt; 23a)
[2]
  EC50: 289 nM
[3]
  EC50: > 100000 nM
[4]
  EC50: > 100000 nM
[5]
  EC50: > 100000 nM
[6]
  EC50: 5.5 nM
[1]
  EC50: 0.76 nM
[7]
  EC50: 123 nM
[8]
  EC50: 3.4 nM

## COc1ccc(-c2nc(-c3ccc4[nH]c5c(c4c3)CCC5CC(=O)O)no2)cc1C#N (racemic)
[1]
  EC50: 4.6 nM

## O=C(O)CC1CCn2c1cc1cc(-c3noc(-c4cc(C(F)(F)F)cc(C(F)(F)F)c4)n3)ccc12 (racemic)
[1]
  EC50: 2.1 nM

## CN(Cc1cnc2nc(N)nc(N)c2n1)c1ccc(C(=O)N[C@@H](CCC(=O)O)C(=O)O)cc1
[12]
  Activity: Active

## CC(C)Oc1ccc(-c2nc(-c3ccc4c(c3)cc3n4CCC3CC(=O)O)no2)cc1C#N (racemic)
[1]
  EC50: 0.61 nM

## N#Cc1cc(OC(F)(F)F)cc(-c2nc(-c3ccc4c(c3)cc3n4CCC3CC(=O)O)no2)c1 (single isomer, unassigned; enantiomer 2)
[13]
  Activity: Active
[14]
  Activity: Active
[9]
  Activity: Active
[15]
  Activity: inactive
[16]
  Activity: Active
[17]
  Activity: Active
[18]
  Activity: Active
[11]
  Activity: Active

## COc1cc(C#N)cc(-c2nc(-c3ccc4c(c3)cc3n4CCC3CC(=O)O)no2)c1 (racemic)
[1]
  EC50: 4.6 nM

From ChEMBL document CHEMBL2046302, “Fused tricyclic indoles as S1P₁ agonists with robust efficacy in animal models of autoimmune disease” (Bioorg Med Chem Lett, 2012)
